The values below come from ChEMBL document CHEMBL1128396, “Synthesis and biological evaluation of a series of new parenteral optically active 3-[[(N-alkylpyridinium-4'-yl)thio]methyl]-2-oxaisocephems” (1995).

As usually defined, the MIC is the lowest concentration that inhibits growth of the organism. A low value points to greater potency. The term ED50 denotes the dose that gives a 50% effect, or the effect in half of the subjects. The low end stands for an effect at a small dose, the high end for a need for a large dose. Usually MIC50 stands for an inhibitory concentration at the 50% level, which refers to growth in some studies and to a panel of isolates in others. As a reminder, the MIC80 is an inhibitory concentration at the 80% level, which refers to growth in some studies and to a panel of isolates in others. Higher therefore signals lower susceptibility. By MIC90 is commonly meant the lowest concentration that inhibits either 90% of growth or 90% of the strains tested, depending on the study. Low readings indicate higher susceptibility, high ones lower susceptibility.

Holding throughout (format): functional
The test system of experiment [1] is Escherichia coli. Nature of the experiment: Antibacterial activity was determined against Escherichia coli NIHJ JC-2 (Gram-negative). In short, it runs like this:
(§1)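 2-fold agar dilution on Müller-Hinton agar. Overnight broth cultures were diluted to about 10^6 CFU/mL, and 10^4 CFU/spot was applied to plates with graded drug concentrations. Plates were incubated 18 h at 37 °C.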

Experiment [2] concerns Staphylococcus epidermidis. Nature of the experiment: Antibacterial activity was determined against Staphylococcus epidermidis ATCC 12228 (Gram-positive). The method, boiled down: as §1
Experiment [3] deals with Staphylococcus aureus. Nature of the experiment: Antibacterial activity was determined against Staphylococcus aureus FDA 209P (Gram-positive). In short, it runs like this: as §1
The test system of experiment [4] is Mus musculus. Nature of the experiment: Antibacterial activity was determined against MRSA 5038 at a challenge dose of 1.00*10e7 (cells/mouse) administered subcutaneously. To be noted: sc. In short, it runs like this:
(§2)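 Cultures were grown overnight at 37 °C in tryptic soy broth (S. aureus, MRSA, E. faecalis) or Müller-Hinton broth (E. coli, S. pneumoniae). Graded doses were given subcutaneously 1 h post-infection. ED50 was calculated by probit from day-7 survival, with 95% confidence limits.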

In experiment [5] the test system is Pseudomonas aeruginosa. Nature of the experiment: Antibacterial activity was determined against Pseudomonas aeruginosa ATCC 10145 (Gram-negative). The method, boiled down: as §1
For experiment [6], the system named is Klebsiella pneumoniae. Nature of the experiment: Antibacterial activity was determined against Klebsiella pneumoniae NCTC 9632 (Gram-negative). In short, it runs like this: as §1
Experiment [7] concerns Staphylococcus aureus. Nature of the experiment: Antibacterial activity was determined against Methicillin-resistant Staphylococcus aureus (MRSA) 5038 (Gram-positive).
Experiment [8] concerns Serratia marcescens. In words: Antibacterial activity was determined against Serratia marcescens ATCC 12648 (Gram-negative). The method, boiled down:
as §1

Experiment [9] relates to Enterococcus faecalis. In words: Antibacterial activity was determined against Enterococcus faecalis ATCC 21212 (Gram-positive). In short, it runs like this: as §1
For experiment [10], the system named is Mus musculus. In words: Antibacterial activity was determined against Staphylococcus aureus Smith at a challenge dose of 1.32*10e7 (cells/mouse) administered subcutaneously. The following applies: sc. The method, boiled down:
as §2

The subject of experiment [11] is Mus musculus. In words: Antibacterial activity was determined against MRSA 5120 at a challenge dose of 7.6*10e7 (cells/mouse) administered subcutaneously. To be noted: sc. In short, it runs like this:
as §2

The subject of experiment [12] is Mus musculus. Nature of the experiment: Antibacterial activity was determined against Enterococcus faecalis C 0063 at a challenge dose of 7.00*10e7 (cells/mouse) administered subcutaneously. The following applies: sc. The method, boiled down: as §2
Experiment [13] relates to Staphylococcus aureus. Nature of the experiment: […] was determined against MRSA 5120.
In experiment [14] the test system is Mus musculus. Nature of the experiment: Antibacterial activity was determined against Escherichia coli 29 at a challenge dose of 1.35*10e6 (cells/mouse) administered subcutaneously. To be noted: sc. The method, boiled down:
as §2

The test system of experiment [15] is Enterococcus faecalis. Nature of the experiment: In vitro antibacterial activity against clinical isolates Enterococcus faecalis was determined. The method, boiled down:
as §1

Experiment [16] concerns Mus musculus. In words: Antibacterial activity was determined against Streptococcus pneumoniae C 0096 at a challenge dose of 1.60*10e2 (cells/mouse) administered subcutaneously. The following applies: sc. The method, boiled down: as §2
The subject of experiment [17] is Staphylococcus aureus. Nature of the experiment: In vitro antibacterial activity against clinical isolates methicillin-resistant Staphylococcus aureus was determined. The method, boiled down: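 2-fold agar dilution on Müller-Hinton agar. Overnight broth cultures were diluted to about 10^6 CFU/mL, and 10^4 CFU/spot was applied to plates with graded drug concentrations.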

Experiment [18] deals with Streptococcus pneumoniae. In words: In vitro antibacterial activity against clinical isolates Ampicillin-insensitive Streptococcus pneumoniae was determined. The method, boiled down: as §1

The structures appear in SMILES notation. Values after ≈ are worked out from the molar mass of the structure shown.

Turning to `CNC(=O)C[n+]1ccc(SCC2=C(C(=O)O)N3C(=O)[C@@H](NC(=O)/C(=N\OC4CCCC4)c4csc(N)n4)[C@H]3CO2)cc1.O=S(=O)([O-])O`, the MIC was 0.78 µg/mL in [1]; 0.2 µg/mL in experiment [2]; 0.2 µg/mL in experiment [3]; 12.5 µg/mL in [5]; 0.39 µg/mL in experiment [6]; 6.25 µg/mL in experiment [7]. In addition, the MIC in experiment [8] and in [9] was 1.56 µg/mL in each case. In addition, the median effective dose (ED50) in [4] was found to be 2.27 mg/kg; in experiment [10], 0.18 mg/kg.

Take `NC(=O)C[n+]1ccc(SCC2=C(C(=O)O)N3C(=O)[C@@H](NC(=O)/C(=N\OC4CCCC4)c4csc(N)n4)[C@H]3CO2)cc1.O=S(=O)([O-])O`: the MIC worked out at 0.2 µg/mL in experiment [1]; 0.05 µg/mL in experiment [2]; 0.1 µg/mL in [3]; 3.13 µg/mL in [5]; 0.2 µg/mL in experiment [6]; 6.25 µg/mL in experiment [7]. For the same compound, the MIC in [8] and in experiment [9] was 1.56 µg/mL each time.

With `CO[C@@]1(NC(=O)CSC(F)F)C(=O)N2C(C(=O)O)=C(CSc3nnnn3CCO)CO[C@@H]21` [FLOMOXEF], the ED50 in [11] is 8.52 mg/kg; in experiment [12], greater than 200 mg/kg; in experiment [14], 0.43 mg/kg; in [16] it was 18.6 mg/kg. The MIC in [1] was 0.1 µg/mL (≈ 0.201 µM); in experiment [2] it was 0.39 µg/mL (≈ 0.786 µM); in experiment [3] it was 0.39 µg/mL (≈ 0.786 µM); in experiment [13] it was 25 µg/mL (≈ 50.4 µM); in experiment [5] it was greater than 100 µg/mL; in [6], 0.1 µg/mL (≈ 0.201 µM). For the same compound, the minimum inhibitory concentration (MIC) in experiment [7] was 50 µg/mL (≈ 101 µM); in [8] it was 0.78 µg/mL (≈ 1.57 µM); in experiment [9], 100 µg/mL (≈ 201 µM). Also, the MIC50 in experiment [15] is greater than 100 µg/mL; in experiment [17], 25 µg/mL (≈ 50.4 µM); in experiment [18], 3.13 µg/mL (≈ 6.3 µM). Further, the MIC80 in [15] was greater than 100 µg/mL; in experiment [17], 100 µg/mL (≈ 201 µM); in [18], 6.25 µg/mL (≈ 12.6 µM). For the same compound, the MIC90 in [15] is greater than 100 µg/mL; in experiment [17] it was 100 µg/mL (≈ 201 µM); in experiment [18], 6.25 µg/mL (≈ 12.6 µM).

In the case of `C=CC[n+]1ccc(SCC2=C(C(=O)O)N3C(=O)[C@@H](NC(=O)/C(=N\OC4CCCC4)c4csc(N)n4)[C@H]3CO2)cc1.O=S(=O)([O-])O`, the MIC was 0.39 µg/mL in experiment [1]; 0.05 µg/mL in [2]; 0.1 µg/mL in [3]; 6.25 µg/mL in [5]; 0.39 µg/mL in experiment [6]; 6.25 µg/mL in [7]. Also, the MIC in experiment [8] is 1.56 µg/mL; in experiment [9], 0.78 µg/mL.

With `Nc1nc(/C(=N/OC2CCCC2)C(=O)N[C@@H]2C(=O)N3C(C(=O)O)=C(CSc4cc[n+](CC(=O)N5CCOCC5)cc4)OC[C@H]23)cs1.O=S(=O)([O-])O`, the MIC came to 0.78 µg/mL in [1]; 0.2 µg/mL in experiment [2]; 0.2 µg/mL in [3]; 6.25 µg/mL in [5]; 0.78 µg/mL in experiment [6]; 12.5 µg/mL in experiment [7]. The MIC in [8] and in experiment [9] was 1.56 µg/mL each time.

Take `CC1(C)S[C@@H]2[C@H](NC(=O)[C@H](N)c3ccccc3)C(=O)N2[C@H]1C(=O)O` [AMPICILLIN]: the median effective dose (ED50) in experiment [16] was determined as 8.23 mg/kg. Besides, in experiment [18], the MIC50 came to 3.13 µg/mL (≈ 8.96 µM), the MIC80 was 3.13 µg/mL (≈ 8.96 µM) and the MIC90 is 3.13 µg/mL (≈ 8.96 µM).

With `CC(C)(C)C(=O)C[n+]1ccc(SCC2=C(C(=O)O)N3C(=O)[C@@H](NC(=O)/C(=N\OC4CCCC4)c4csc(N)n4)[C@H]3CO2)cc1.O=S(=O)([O-])O`, the MIC amounted to 1.56 µg/mL in experiment [1]; 0.39 µg/mL in experiment [2]; 0.2 µg/mL in experiment [3]; 25 µg/mL in [5]; 1.56 µg/mL in experiment [6]; 6.25 µg/mL in experiment [7]. Moreover, the MIC in experiment [8] was determined as 3.13 µg/mL; in [9], 1.56 µg/mL.

`CCC(=O)C[n+]1ccc(SCC2=C(C(=O)O)N3C(=O)[C@@H](NC(=O)/C(=N\OC4CCCC4)c4csc(N)n4)[C@H]3CO2)cc1.O=S(=O)([O-])O`: the ED50 in experiment [11] stood at 1 mg/kg; in experiment [12], 5.23 mg/kg; in experiment [14] it was 0.15 mg/kg; in experiment [16], 0.56 mg/kg; in experiment [10] it was 0.22 mg/kg. For the same compound, the minimum inhibitory concentration (MIC) in experiment [1] came out at 0.39 µg/mL; in experiment [2], 0.2 µg/mL; in [3] it was 0.2 µg/mL; in experiment [13], 6.25 µg/mL; in experiment [5], 6.25 µg/mL; in experiment [6], 0.39 µg/mL. Besides, the minimal inhibitory concentration (MIC) in [7] was 6.25 µg/mL; in experiment [8], 1.56 µg/mL; in [9] it was 1.56 µg/mL. Besides, the MIC50 in experiment [15] worked out at 3.13 µg/mL; in [17], 6.25 µg/mL; in experiment [18], 0.025 µg/mL. For the same compound, the MIC80 was found to be 3.13 µg/mL in experiment [15], 6.25 µg/mL in [17] and 0.05 µg/mL in experiment [18]. For the same compound, the results for the MIC90 in experiment [15], in experiment [17] and in experiment [18] were 6.25 µg/mL, 6.25 µg/mL and 0.05 µg/mL, respectively.
